Measurements published in PMC8157400 (Chemical Science, 2020).

Experiments:
folate receptor-a (FR-α) = conditions: cited from earlier work
IGROV-1 cells [1] = conditions: IGROV-1 cells (EGFR/FR-α double positive); cited from earlier work
IGROV-1 cells [2] = experiment: Antibody recruitment / binding on cells, flow cytometry; assay type: cell-based, human
IGROV-1 cells [3] = experiment: ADCC assay; assay type: cell-based, human
[4] = tested on: KHYG-1/CD16a-158V cells co-cultured with IGROV-1 cells; experiment: CD107a mobilization assay, flow cytometry; assay type: cell-based, human; conditions: Fc-ARM2 10 nM + anti-CD20 100 nM, 6 h, E/T = 1
How it was run: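 Human NK line KHYG-1 expressing CD16a-158V co-cultured 6 h with FR-α+ IGROV-1 ovarian adenocarcinoma cells (E/T 1) with the indicated reagents. Surface CD107a on NK cells read by flow cytometry. Mean ± SEM; two experimental repeats; one-way ANOVA with Tukey's multiple comparison test.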

IGROV-1 cells (FR-α+) = experiment: Antibody recruitment to cancer cells, fluorescence microscopy; assay type: cell-based, human; conditions: Fc-ARM2 100 nM
[5] = tested on: A549 lung cancer cells (FR-α−); experiment: ADCC assay; assay type: cell-based, human; conditions: Fc-ARM2 + anti-CD20, 16 h, E/T 1-8, n = 3, Fig. S7
[6] = tested on: KHYG-1/CD16a-158V NK cells co-cultured with IGROV-1 cells; experiment: IFN-γ secretion from NK cells, ELISA; assay type: cell-based, human
IGROV-1 cells [7] = experiment: Mouse IgG recruitment and NK cell activation; assay type: cell-based, human; conditions: Fc-ARM2 10 nM, mouse IgG 100 nM; flow cytometry n = 4; ADCC 16 h n = 3; Fig. S11

SMILES: Nc1nc(=O)c2nc(CNc3ccc(C(=O)N[C@@H](CCC(=O)O)C(=O)O)cc3)cnc2[nH]1 [FA, folic acid]
- Affinity to FR-α (folate receptor-a (FR-α)): sub-nanomolar

SMILES: CC(C)C[C@@H]1NC(=O)[C@H](Cc2c[nH]cn2)NC(=O)[C@H](Cc2c[nH]c3ccccc23)NC(=O)[C@H](C)NC(=O)[C@@H](NC(=O)[C@H](CC(=O)O)NC(=O)CCOCCOCCOCCOCCOCCOCCNC(=O)CC[C@H](NC(=O)c2ccc(NCc3cnc4nc(N)[nH]c(=O)c4n3)cc2)C(=O)O)CSSC[C@@H](C(=O)N[C@H](C(N)=O)[C@@H](C)O)NC(=O)[C@H](Cc2c[nH]c3ccccc23)NC(=O)[C@H](C(C)C)NC(=O)[C@H](CC(C)C)NC(=O)[C@H](CCC(=O)O)NC(=O)CNC1=O [Fc-ARM1]
- Effect on ADCC activity of anti-EGFR mAb (IGROV-1 cells [1]): inhibited the ADCC activity
- Change in MFI of fluorescein-labeled anti-EGFR mAb on cells (IGROV-1 cells [2]; 10 nM Fc-ARM1 added, Fig. S9A): about a six-fold increase in MFI
- ADCC (% cytotoxicity) after 4 h co-culture (IGROV-1 cells [3]; Fc-ARM + anti-CD20, 4 h, E/T 1-8, n = 3, Fig. 4A): did not show detectable cytotoxicity

SMILES: CC(C)C[C@@H]1NC(=O)[C@H](Cc2c[nH]cn2)NC(=O)[C@H](Cc2c[nH]c3ccccc23)NC(=O)[C@H](C)NC(=O)[C@@H]2CSSC[C@H](NC(=O)[C@H](Cc3c[nH]c4ccccc34)NC(=O)[C@H](C(C)C)NC(=O)[C@H](CC(C)C)NC(=O)[C@H](CCC(=O)O)NC(=O)CNC1=O)C(=O)N[C@@H]([C@@H](C)O)C(=O)N[C@H](C(N)=O)CSSC[C@H](NC(=O)CCOCCOCCOCCOCCOCCOCCNC(=O)CC[C@H](NC(=O)c1ccc(NCc3cnc4nc(N)[nH]c(=O)c4n3)cc1)C(=O)O)C(=O)N[C@@H](CC(=O)O)C(=O)N2 [Fc-ARM2]
- Surface mobilization of CD107a on NK cells [4]: surface mobilization of CD107a
- Recruitment of Fc-fluorescein (Fc-fluo) to cells (IGROV-1 cells (FR-α+); Fc-fluo 500 nM): recruited the papain-digested Fc fragment of IgG1
- Recruitment of IgG-FITC to cells (IGROV-1 cells (FR-α+); IgG-FITC 500 nM, 30 min, 4 °C): successfully recruited FITC-labeled human IgG (IgG-FITC) to IGROV-1 cells
- Recruitment of IgG-FITC to cells with excess FA (IGROV-1 cells (FR-α+); IgG-FITC 500 nM, FA 100 µM as competitor): diminished IgG-derived fluorescence
- ADCC against A549 cells [5]: ADCC was not induced
- IFN-γ secretion from NK cells ([6]; Fc-ARM2 + anti-CD20, E/T = 8, ELISA of supernatant, Fig. 3B): secretion of interferon-γ (IFN-γ)
- IFN-γ secretion from NK cells after 16 h ([6]; Fc-ARM + anti-CD20, E/T = 4, 16 h, Fig. S8): induced a higher amount of IFN-γ secretion
- Recruitment of mouse IgG and ADCC (IGROV-1 cells [7]): did not work with mouse IgG
- Amount of recruited IgG-FITC (MFI) (IGROV-1 cells [2]; 10 nM Fc-ARM, increasing IgG-FITC, n = 3, Fig. 2E): recruited a higher amount of IgG-FITC compared with Fc-ARM1
- ADCC (% cytotoxicity) with recruited anti-CD20 (IGROV-1 cells [3]; Fc-ARM 10 nM + anti-CD20 100 nM, 16 h, E/T 1-8, LDH assay, n = 3): showed clear target cell killing
- ADCC with increasing concentration of anti-CD20 (IGROV-1 cells [3]; Fc-ARM 10 nM, E/T = 8, 16 h, n = 3, Fig. 4C): induced ADCC more effectively
- ADCC (% cytotoxicity) with excess FA (IGROV-1 cells [3]; Fc-ARM2 10 nM + anti-CD20 100 nM + FA (1 μM), 16 h): eliminated by excess FA
- ADCC with Fc fragment of anti-CD20 (IGROV-1 cells [3]; Fc-ARM2 + Fc fragment of anti-CD20 mAb, n = 3, Fig. 4D): induced cytotoxicity upon recruitment by Fc-ARM2
- ADCC (% cytotoxicity) after 6, 8 and 16 h co-culture (IGROV-1 cells [3]; Fc-ARM + anti-CD20, E/T = 4, Fig. 4B): showed higher cytotoxicity compared with Fc-ARM1 + anti-CD20
